Test results: paper PMC10839117 (Cell chemical biology, 2023)
Entries after “also recorded” stand apart in the source; their conditions may differ. Primed or numbered codes have the meaning given here. Where no end group is shown, it is not given here. [ ]: non-standard residue; d: D form. two‑PEG linker = not defined here; YHJ1039 = not defined here; PEG2′ = two-PEG linker

Key:
[1] = molecular target: WEE1-nanoluciferase fusion protein (Homo sapiens, UniProt P30291); test: WEE1 cellular engagement assay; format: cell-based; details: nano-BRET, HEK-293T cells, one hour
Summary of the method: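 HEK-293T cells were transiently transfected with a WEE1-nanoluciferase plasmid. The next day they were replated at 8,000 cells/well in phenol red-free DMEM with 4% FBS, together with K-5 tracer and 2 μM MLN4924. After 1 h, DMSO-normalised test compound was added. One hour later, nano-BRET detection reagent was added. The BRET ratio (610/450 nm) was normalised to DMSO wells.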

WEE1 and CDK4 RNA = test: RT-PCR of WEE1 and CDK4 RNA; format: cell-based, human; details: MOLM-14 cells, 1 μM, 24 hours
KLHDC2-WEE1 = KLHDC2-WEE1 (Homo sapiens, UniProt P30291+Q9Y2U9); test: GST pulldown assay with purified KLHDC2 and WEE1 proteins; format: binding
Summary of the method: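 Purified proteins were His6-GST-KLHDC2 (propeller domain, residues 1-362, lacking the autoinhibitory C-terminus; E. coli-expressed) and the WEE1 kinase domain with its tag removed by TEV. They were incubated with DMSO or test compound for 1 h on ice in 20 mM Tris-HCl pH 8.5, 150 mM NaCl, 1 mM TCEP, 0.05% NP-40 substitute. Glutathione-agarose was added for 1 h at 4°C, followed by three washes. Bound material was analysed by SDS-PAGE.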

[2] = molecular target: WEE1 kinase domain (residues 290-576) (Homo sapiens, UniProt P30291); test: HiBiT degradation assay, WEE1 kinase domain; format: cell-based
Summary of the method: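 Pooled selected cells, checked for kinase expression by lytic HiBiT, grown with 10% FBS and 1% penicillin-streptomycin at 37°C, 5% CO2. Cells were dispensed and treated in triplicate or quadruplicate with DMSO balanced, then lysed for HiBiT luminescence after 6 h. For the MLN4924 arm, cells were pretreated 2 h with 1 μM MLN4924. HiBiT signal was normalized to CellTiter-Glo viability per matching condition and to DMSO.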

CDK4 [3] = molecular target: T1, CDK4 (Homo sapiens, UniProt P11802); test: HiBiT degradation assay, CDK4; format: cell-based
Summary of the method: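 MOLM-14 cells were lentivirally transduced with HiBiT-tagged kinase (GSGS linker, EF1a promoter) and pooled after 1 μg/ml puromycin selection. Cells were pretreated for 2 h with 1 μM MLN4924, then treated with test compound for 6 h in triplicate or quadruplicate. Lytic HiBiT luminescence was normalised to the matching CellTiter-Glo viability signal and to DMSO for each treatment.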

MOLM-14 cells = test: Cell proliferation assay; format: cell-based, human
Summary of the method: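 MOLM-14 cells were plated at low density and treated in triplicate or quadruplicate with DMSO-balanced test compound, with or without MLN4924. After 72 h, CellTiter-Glo was added for 10–15 min at room temperature and luminescence was read. Signal was normalised to DMSO-only wells, or to DMSO plus MLN4924 at the matching MLN4924 concentration.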

NEK9 = molecular target: T2, NEK9 (Homo sapiens, UniProt Q8TD19); test: Kinase degradation by Western blotting, NEK9; format: cell-based; details: read-out: DC50 NEK9, MOLM-14 cells, 24 hours
T2 sequence (Q8TD19 1-979): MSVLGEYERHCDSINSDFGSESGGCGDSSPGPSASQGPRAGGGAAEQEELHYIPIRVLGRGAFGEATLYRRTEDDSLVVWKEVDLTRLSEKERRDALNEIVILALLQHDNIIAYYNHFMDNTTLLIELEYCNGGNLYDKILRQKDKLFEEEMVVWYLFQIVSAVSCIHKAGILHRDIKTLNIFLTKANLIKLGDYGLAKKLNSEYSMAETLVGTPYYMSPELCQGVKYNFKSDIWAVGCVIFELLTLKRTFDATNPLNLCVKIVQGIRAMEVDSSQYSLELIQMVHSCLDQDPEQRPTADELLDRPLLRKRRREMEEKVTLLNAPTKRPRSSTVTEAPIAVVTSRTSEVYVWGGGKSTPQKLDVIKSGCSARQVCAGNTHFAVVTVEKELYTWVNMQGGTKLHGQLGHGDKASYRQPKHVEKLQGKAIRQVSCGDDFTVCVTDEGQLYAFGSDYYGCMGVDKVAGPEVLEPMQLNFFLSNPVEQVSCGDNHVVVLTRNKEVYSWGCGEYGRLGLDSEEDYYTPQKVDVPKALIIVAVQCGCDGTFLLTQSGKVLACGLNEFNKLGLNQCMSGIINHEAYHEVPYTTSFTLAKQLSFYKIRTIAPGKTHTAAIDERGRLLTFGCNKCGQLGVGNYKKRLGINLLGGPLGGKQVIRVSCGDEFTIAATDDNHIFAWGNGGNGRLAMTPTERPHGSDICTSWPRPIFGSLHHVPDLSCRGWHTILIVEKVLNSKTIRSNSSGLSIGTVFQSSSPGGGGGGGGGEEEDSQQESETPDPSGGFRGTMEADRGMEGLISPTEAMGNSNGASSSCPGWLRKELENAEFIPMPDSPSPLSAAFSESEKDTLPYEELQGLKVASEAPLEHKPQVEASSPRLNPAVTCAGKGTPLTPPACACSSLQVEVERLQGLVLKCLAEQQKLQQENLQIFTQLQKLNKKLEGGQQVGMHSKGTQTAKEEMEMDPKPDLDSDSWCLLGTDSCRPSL
Summary of the method: (§1)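 MOLM-14 cells (RPMI-1640, 10% FBS, 37°C, 5% CO2) were exposed to test compound for 24 h. Cells were washed in PBS, lysed with protease inhibitors, and equal protein was boiled in SDS sample buffer. Blots were blocked for at least 1 h in TBST/5% milk, then probed with kinase antibodies at 1:1,000 and HRP secondaries at 1:10,000. DC50 was taken from quantitative Western blotting.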

KLHDC2 = molecular target: T3, KLHDC2 (Homo sapiens, UniProt Q9Y2U9); test: TR-FRET binding assay, KLHDC2
T3 sequence (Q9Y2U9 1-362): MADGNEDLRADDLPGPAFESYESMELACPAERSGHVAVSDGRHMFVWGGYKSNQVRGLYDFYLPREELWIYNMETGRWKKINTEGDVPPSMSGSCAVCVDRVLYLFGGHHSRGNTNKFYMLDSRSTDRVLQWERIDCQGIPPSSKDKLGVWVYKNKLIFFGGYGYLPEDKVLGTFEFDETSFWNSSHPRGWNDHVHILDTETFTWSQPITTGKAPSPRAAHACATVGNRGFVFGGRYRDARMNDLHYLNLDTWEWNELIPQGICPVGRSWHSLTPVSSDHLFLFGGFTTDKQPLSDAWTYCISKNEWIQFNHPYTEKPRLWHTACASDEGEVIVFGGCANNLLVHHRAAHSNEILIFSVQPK

WEE1 = WEE1 (Homo sapiens, UniProt P30291); test: Kinase degradation by Western blotting, WEE1; format: cell-based; details: MOLM-14 cells
Summary of the method: as §1

CDK4 [4] = molecular target: T1, CDK4; test: Kinase degradation by Western blotting, CDK4; format: cell-based; details: MOLM-14 cells
Summary of the method: as §1

FAK = FAK (Homo sapiens, UniProt Q05397); test: Kinase degradation by Western blotting, FAK; format: cell-based; details: read-out: DC50 FAK, MOLM-14 cells, 24 hours
Summary of the method: as §1

[5] = tested on: NEK9, FAK, CDK4, CDK6, and WEE1; test: Kinase degradation by Western blotting, MOLM-14 cells; format: cell-based, human; details: 24 hours; for kinase degradation activity compared between compounds: Western blot, DB0614 comparison at 1 μM
CDK6 = CDK6 (Homo sapiens, UniProt Q00534); test: Kinase degradation by Western blotting, CDK6; format: cell-based; details: read-out: DC50 CDK6, MOLM-14 cells, 24 hours
Summary of the method: as §1

WEE1 and CDK4 = test: Kinase degradation by Western blotting in a panel of cancer cell lines; format: cell-based, human; details: 1 μM
Summary of the method: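 Cancer cell lines were grown in RPMI-1640 (MOLM-14, MV-4-11, MOLT-4, DLD1, K562, SW480, MDA-MB-231, MCF7), EMEM (Detroit 551) or DMEM (GIST-T1, Hs27), each with 10% FBS and 1% pen-strep at 37°C, 5% CO2. Cells were treated with test compound, washed in PBS and lysed with protease inhibitors. Equal protein was blotted; membranes were blocked in TBST/5% milk, then probed with primaries at 1:1,000 and HRP secondaries at 1:10,000.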

[6] = cited from earlier work
[7] = molecular target: T4, His6-GST-KLHDC2 (residues 1-362, propellor domain, lacking the autoinhibitory C-terminus) (UniProt Q9Y2U9 1-362); test: AlphaScreen or HTRF
T4 sequence (looked up): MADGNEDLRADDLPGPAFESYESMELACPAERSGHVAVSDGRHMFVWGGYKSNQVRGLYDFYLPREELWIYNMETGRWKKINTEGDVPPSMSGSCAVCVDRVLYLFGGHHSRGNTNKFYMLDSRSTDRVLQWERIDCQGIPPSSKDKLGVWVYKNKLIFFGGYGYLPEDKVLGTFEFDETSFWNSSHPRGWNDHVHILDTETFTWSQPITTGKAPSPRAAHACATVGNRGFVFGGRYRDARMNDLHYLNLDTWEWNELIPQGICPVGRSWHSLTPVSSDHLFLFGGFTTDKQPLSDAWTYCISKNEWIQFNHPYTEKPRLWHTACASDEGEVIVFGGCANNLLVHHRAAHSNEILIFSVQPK

[8] = 1 μM MLN4924 two hours, then six-hour experiment

T1 sequence (P11802 whole entry): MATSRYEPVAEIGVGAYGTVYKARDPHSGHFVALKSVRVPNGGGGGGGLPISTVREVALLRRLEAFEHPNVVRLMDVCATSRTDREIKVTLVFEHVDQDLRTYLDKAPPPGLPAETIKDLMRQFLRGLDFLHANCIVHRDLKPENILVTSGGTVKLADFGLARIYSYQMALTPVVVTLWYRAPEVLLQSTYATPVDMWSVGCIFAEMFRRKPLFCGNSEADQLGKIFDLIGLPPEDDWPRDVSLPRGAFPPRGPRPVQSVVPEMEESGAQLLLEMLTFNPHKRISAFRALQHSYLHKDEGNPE
WEE1 kinase domain (residues 290-576), sequence (P30291 290-576): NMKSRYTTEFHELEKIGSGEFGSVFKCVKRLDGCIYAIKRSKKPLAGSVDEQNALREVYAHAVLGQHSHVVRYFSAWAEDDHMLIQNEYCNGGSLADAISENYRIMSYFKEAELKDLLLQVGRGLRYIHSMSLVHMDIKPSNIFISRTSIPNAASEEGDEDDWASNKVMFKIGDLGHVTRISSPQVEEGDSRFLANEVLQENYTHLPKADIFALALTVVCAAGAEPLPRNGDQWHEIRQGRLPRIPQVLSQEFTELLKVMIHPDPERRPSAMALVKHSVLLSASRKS
WEE1, sequence (P30291 whole entry): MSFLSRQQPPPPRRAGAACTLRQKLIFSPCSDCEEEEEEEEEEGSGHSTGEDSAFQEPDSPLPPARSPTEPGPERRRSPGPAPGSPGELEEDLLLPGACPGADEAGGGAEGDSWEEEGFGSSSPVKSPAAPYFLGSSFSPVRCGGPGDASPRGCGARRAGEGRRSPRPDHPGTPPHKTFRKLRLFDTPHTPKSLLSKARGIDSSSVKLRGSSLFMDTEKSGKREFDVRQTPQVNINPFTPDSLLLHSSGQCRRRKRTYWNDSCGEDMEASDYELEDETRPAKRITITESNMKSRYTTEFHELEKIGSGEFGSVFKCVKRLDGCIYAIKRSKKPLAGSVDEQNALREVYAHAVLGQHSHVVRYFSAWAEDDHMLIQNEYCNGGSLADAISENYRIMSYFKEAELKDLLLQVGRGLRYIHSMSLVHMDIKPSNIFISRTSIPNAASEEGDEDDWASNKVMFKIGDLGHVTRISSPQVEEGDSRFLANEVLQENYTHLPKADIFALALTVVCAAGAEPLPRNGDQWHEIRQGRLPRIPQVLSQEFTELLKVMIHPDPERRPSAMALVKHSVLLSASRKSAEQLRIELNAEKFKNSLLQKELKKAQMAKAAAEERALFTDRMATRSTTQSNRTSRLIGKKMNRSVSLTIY
WEE1-nanoluciferase fusion protein, sequence (P30291 whole entry, the tested form may be a part): as the sequence (P30291 whole entry) above
FAK, sequence (Q05397 whole entry): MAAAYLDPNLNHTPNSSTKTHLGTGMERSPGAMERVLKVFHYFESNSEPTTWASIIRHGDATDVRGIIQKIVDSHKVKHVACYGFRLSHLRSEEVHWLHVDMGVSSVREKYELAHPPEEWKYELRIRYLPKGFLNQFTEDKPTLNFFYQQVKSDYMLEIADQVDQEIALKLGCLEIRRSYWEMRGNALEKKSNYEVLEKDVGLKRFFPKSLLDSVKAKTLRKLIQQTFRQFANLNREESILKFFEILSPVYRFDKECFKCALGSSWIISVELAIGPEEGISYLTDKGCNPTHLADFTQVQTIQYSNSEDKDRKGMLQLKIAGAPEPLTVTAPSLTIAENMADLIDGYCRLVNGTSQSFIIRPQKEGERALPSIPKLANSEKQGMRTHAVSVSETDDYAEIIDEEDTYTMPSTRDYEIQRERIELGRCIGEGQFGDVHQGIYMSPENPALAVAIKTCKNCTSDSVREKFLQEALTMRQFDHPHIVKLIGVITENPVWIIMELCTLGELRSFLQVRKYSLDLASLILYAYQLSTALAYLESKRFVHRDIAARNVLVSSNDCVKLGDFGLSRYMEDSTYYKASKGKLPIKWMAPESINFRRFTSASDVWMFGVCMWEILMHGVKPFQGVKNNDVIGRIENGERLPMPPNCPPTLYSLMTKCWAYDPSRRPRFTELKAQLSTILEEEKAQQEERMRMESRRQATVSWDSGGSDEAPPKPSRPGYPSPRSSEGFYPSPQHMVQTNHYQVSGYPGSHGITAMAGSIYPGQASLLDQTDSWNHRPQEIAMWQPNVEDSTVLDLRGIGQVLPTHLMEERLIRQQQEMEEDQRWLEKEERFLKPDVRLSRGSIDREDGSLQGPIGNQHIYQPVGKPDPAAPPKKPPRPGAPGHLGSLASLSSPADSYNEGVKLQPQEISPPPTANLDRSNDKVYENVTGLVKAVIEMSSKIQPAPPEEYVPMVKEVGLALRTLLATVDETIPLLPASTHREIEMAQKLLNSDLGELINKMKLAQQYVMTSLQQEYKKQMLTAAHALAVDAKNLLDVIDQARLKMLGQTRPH
KLHDC2-WEE1, sequence (P30291 299-569 limits assumed, one chain of several): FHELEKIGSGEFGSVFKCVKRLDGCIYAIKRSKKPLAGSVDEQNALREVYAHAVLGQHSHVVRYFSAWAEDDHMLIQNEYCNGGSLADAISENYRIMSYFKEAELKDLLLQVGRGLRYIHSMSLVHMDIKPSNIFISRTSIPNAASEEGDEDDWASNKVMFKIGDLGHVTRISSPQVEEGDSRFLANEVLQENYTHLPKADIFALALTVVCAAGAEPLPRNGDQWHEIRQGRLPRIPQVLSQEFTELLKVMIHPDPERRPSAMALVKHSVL
CDK6, sequence (Q00534 whole entry): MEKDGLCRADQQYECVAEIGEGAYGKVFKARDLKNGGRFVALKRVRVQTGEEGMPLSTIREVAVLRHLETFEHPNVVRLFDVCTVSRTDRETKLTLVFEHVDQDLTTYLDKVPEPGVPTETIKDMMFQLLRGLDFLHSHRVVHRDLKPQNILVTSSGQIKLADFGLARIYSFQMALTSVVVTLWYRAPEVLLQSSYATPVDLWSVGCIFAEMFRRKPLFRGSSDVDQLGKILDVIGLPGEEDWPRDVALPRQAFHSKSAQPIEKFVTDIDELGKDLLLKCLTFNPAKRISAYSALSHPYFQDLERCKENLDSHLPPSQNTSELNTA

Molecule: C=CCn1c(=O)c2cnc(Nc3ccc(N4CCN(C)CC4)cc3)nc2n1-c1cccc(C(C)(C)O)n1 [AZD1775, reference compound]
- WEE1 target engagement (in words) ([1]; YHJ1039 versus AZD1775): comparable

Molecule: KYH1872 (26): two-PEG linker connects YHJ1039 with a seven amino acid SelK peptide (PPPMAGG) ({YHJ1039-two‑PEG linker}-PPPMAGG; reading uncertain)
- WEE1 and CDK4 RNA levels (WEE1 and CDK4 RNA): not changed
- WEE1 engagement, fold less efficient than ZNL-02-096 ([1]; MLN4924 pretreated): ~ 300 fold
- induced KLHDC2-WEE1 binding (KLHDC2-WEE1): can induce between KLHDC2-WEE1 binding
- WEE1 degradation after MLN4924 pretreatment (HiBiT) [2, 8]: prevented WEE1 and CDK4 degradation
- DC50 WEE1-KD (HiBiT) ([2]; MOLM-14 cells, six hours, n.d. = not determined (no degradation)): 1,290 nM
- CDK4 degradation after MLN4924 pretreatment (HiBiT) (CDK4 [3]; [8]): prevented WEE1 and CDK4 degradation
- Dmax CDK4 (HiBiT) (CDK4 [3]; maximum total fraction of the target degraded, given as a fraction, MOLM-14 cells, six hours): 0.32
- effect on cell proliferation with MLN4924 co-treatment (MOLM-14 cells; co-treatment with increasing concentrations of MLN4924): blunted the negative effect
- EC50 (MOLM-14 cells; read-out: Cell viability (EC50), MOLM-14 cells, 72 hours after treatment): 1060 nM
- DC50 (NEK9): 1000 nM
- KLHDC2 binding (in words) (KLHDC2; biochemical binding assay, limit of detection ~2 nM): binds to the KLHDC2 protein; also recorded: tighter than the limit of detection
- DC50 (WEE1; read-out: DC50 WEE1, Western blotting, 24 hours): 302 nM
- time at which WEE1 degradation was observable (WEE1; time course Western blot): 12 h
- DC50 (CDK4 [4]; read-out: DC50 CDK4, Western blotting, 24 hours): 457 nM
- time at which CDK4 degradation was observable (CDK4 [4]; time course Western blot): 12 h
- DC50 (FAK): 933 nM
- kinase degradation (Western blot, in words) ([5]; KYH1872 at 1 and 10 μM): induced the degradation
- kinase degradation activity compared between compounds [5]: slightly improved degradation activity when compared with KYH1886 (25)
- DC50 (CDK6): 1070 nM
- WEE1 and CDK4 degradation in MOLM-14 and MV4-11 cells (WEE1 and CDK4): displayed WEE1 and CDK4 degradation

Molecule: CS(=O)(=O)Nc1cccc(-c2csc3cnc(Nc4ccc(N5CCN(CCCCCOc6cccc7c6C(=O)N(C6CCC(=O)NC6=O)C7=O)CC5)cc4)nc23)c1 (centres unmarked) [DB0614, reference compound]
- cytotoxicity [6]: cytotoxic
- kinase degradation activity compared between compounds [5]: more effective kinase degrader than KYH1872 (26)

Molecule: KYH2011 (27): identical to KYH1872 (26) except reversed methionine stereocenter, PPP(D-Met)AGG ({YHJ1039-PEG2′}-PPP[dM]AGG; reading uncertain; also: printed as PPP(D-Met)AGG)
- inhibition of cell proliferation (in words) (MOLM-14 cells; MOLM-14 cells, 72 hours): did not cause kinase degradation or inhibit cell proliferation
- Kd (KLHDC2; read-out: KLHDC2 binding (KD), TR-FRET, FITC-PPPMAGG probe, His6-GST-KLHDC2): 155 nM

Molecule: {YHJ1039-two‑PEG linker}-PPPMAGG (reading uncertain) [KYH1872 (26)]
- Kd [7]: < 2 nM
